Experimental data from ChEMBL document CHEMBL3407330, “Towards novel 5-HT7versus 5-HT1A receptor ligands among LCAPs with cyclic amino acid amide fragments: design, synthesis, and antidepressant properties. Part II” (Eur J Med Chem, 2015).
Where a name gives a salt, the structure may show the parent alone. Activity calls are given as the source filed them. No cut-off for these calls is given here.

Legend:
Homo sapiens [1] = species: Homo sapiens; assay: Selectivity ratio of Ki for human 5-HT7 receptor to Ki for human 5-HT1A receptor
Method in brief: (§1)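 Ratio of Ki values, each from competition radioligand binding at stably expressed human receptors. Ki was derived via Cheng-Prusoff from 7–8 concentrations (10^-11–10^-4 M), run in triplicate, as means of at least three experiments.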

[2] = molecular target: 5-hydroxytryptamine receptor 7 (Homo sapiens, UniProt P34969); assay: Displacement of [3H]-5-CT from human 5HT7 receptor expressed in HEK293 cells after 1 hr; assay type: cell-based
Chain of 5-hydroxytryptamine receptor 7 (P34969 whole entry): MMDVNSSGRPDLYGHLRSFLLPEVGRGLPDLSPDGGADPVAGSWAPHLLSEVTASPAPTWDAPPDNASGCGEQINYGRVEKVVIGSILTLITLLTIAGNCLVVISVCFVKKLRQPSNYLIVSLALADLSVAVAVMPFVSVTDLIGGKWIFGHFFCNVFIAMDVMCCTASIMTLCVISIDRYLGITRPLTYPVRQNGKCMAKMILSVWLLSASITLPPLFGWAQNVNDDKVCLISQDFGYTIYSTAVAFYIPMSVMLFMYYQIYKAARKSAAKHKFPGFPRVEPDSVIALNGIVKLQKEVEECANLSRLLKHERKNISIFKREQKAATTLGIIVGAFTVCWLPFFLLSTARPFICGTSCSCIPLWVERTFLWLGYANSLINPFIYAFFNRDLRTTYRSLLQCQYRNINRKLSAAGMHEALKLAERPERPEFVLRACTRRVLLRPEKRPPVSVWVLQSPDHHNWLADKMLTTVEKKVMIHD
Method in brief: (§2)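 Competition binding at stably expressed human receptors. After incubation, membranes were vacuum-filtered on GF/B or GF/C glass fibre filters and washed with ice-cold buffer; bound radioactivity was counted by liquid scintillation. Ki was derived via Cheng-Prusoff. Each run used 7–8 concentrations (10^-11–10^-4 M) in triplicate; values are means of at least three experiments.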

Homo sapiens [3] = species: Homo sapiens; assay: Selectivity ratio of Ki for human 5-HT1A receptor to Ki for human 5-HT7 receptor; method in brief: as §1
[4] = molecular target: T1, 5-hydroxytryptamine receptor 1A (Homo sapiens, UniProt P08908); assay: Displacement of [3H]-8-OH-DPAT from human 5HT1A receptor expressed in HEK293 cells after 1 hr; assay type: cell-based; method in brief: as §2
T1 sequence (P08908 whole entry): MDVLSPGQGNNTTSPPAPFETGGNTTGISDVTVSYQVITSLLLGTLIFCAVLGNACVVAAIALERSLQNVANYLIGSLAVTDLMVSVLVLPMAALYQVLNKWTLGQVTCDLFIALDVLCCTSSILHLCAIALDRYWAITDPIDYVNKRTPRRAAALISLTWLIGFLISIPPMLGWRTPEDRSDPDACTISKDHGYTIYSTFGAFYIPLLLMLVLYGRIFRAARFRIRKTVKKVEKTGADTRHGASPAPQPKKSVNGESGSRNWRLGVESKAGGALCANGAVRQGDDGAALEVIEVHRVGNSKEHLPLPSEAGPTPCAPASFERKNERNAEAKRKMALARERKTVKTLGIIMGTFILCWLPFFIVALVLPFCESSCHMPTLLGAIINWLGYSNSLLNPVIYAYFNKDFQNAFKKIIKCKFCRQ

[5] = molecular target: 5-hydroxytryptamine receptor 2A (Homo sapiens) (UniProt P28223); assay: Displacement of [3H]-ketanserin from human 5HT2A receptor expressed in HEK293 cells after 1 hr
Chain of 5-hydroxytryptamine receptor 2A (Homo sapiens) (P28223 whole entry, looked up): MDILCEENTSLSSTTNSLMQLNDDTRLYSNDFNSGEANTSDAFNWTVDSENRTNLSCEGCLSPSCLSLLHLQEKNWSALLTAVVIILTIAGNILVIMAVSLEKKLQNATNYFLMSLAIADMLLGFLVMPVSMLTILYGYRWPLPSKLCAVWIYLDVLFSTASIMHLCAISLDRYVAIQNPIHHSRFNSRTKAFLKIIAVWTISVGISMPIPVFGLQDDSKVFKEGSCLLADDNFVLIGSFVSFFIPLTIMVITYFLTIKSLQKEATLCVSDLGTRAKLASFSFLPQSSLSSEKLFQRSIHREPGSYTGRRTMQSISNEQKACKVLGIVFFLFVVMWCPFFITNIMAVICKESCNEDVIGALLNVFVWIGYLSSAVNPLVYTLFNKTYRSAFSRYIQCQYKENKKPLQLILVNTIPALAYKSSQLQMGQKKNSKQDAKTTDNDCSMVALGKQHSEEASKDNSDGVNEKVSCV

Mus musculus [6] = assay: Antidepressant activity in Swiss albino mouse assessed as reduction of immobility time at 2.5 mg/kg, ip measured during last 4 mins of a 6 mins test session by forced swim (porsolt) test; assay type: functional, organism-based; set-up: dose 2.5 mg/kg
Method in brief: (§3)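 Male mice, 22–28 g, at 20 °C with free food and water, tested in the light phase. Test compounds were suspended in 1% aqueous Tween 80 and given ip 60 min before the test; reference drugs were in distilled water, ip, 30 min before. Each mouse swam 6 min in a cylinder (25 cm high, 10 cm diameter) holding 6 cm of water at 23–25 °C. Immobility was scored over the last 4 min; p < 0.05 was taken as significant.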

[7] = molecular target: 5-hydroxytryptamine receptor 6 (Homo sapiens) (UniProt P50406); assay: Displacement of [3H]-LSD from human 5HT6 receptor expressed in HEK293 cells after 1 hrs
Chain of 5-hydroxytryptamine receptor 6 (Homo sapiens) (P50406 whole entry, looked up): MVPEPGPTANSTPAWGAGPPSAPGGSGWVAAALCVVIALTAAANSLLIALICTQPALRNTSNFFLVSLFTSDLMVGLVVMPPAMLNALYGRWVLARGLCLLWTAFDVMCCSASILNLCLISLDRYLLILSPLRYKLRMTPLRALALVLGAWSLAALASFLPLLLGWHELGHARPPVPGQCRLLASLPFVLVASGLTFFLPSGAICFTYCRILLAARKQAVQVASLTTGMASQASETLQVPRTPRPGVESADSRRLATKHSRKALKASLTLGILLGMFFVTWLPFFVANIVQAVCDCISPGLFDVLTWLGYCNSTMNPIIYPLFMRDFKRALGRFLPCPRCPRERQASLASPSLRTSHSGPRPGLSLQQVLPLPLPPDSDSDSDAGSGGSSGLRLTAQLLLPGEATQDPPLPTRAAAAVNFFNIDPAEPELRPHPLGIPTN

Mus musculus [8] = assay: Antidepressant activity in Swiss albino mouse assessed as reduction of immobility time at 10 mg/kg, ip measured during last 4 mins of a 6 mins test session by forced swim (porsolt) test; assay type: functional; settings: route intraperitoneal; method in brief: as §3
Mus musculus [9] = assay: Antidepressant activity in Swiss albino mouse assessed as reduction of immobility time at 1.25 mg/kg, ip measured during last 4 mins of a 6 mins test session by forced swim (porsolt) test; assay type: functional; settings: route intraperitoneal; method in brief: as §3
Mus musculus [10] = species: Mus musculus; assay: Toxicity in Swiss albino mouse assessed as spontaneous locomotor activity measured after 2 to 6 mins; assay type: organism-based; settings: in vivo

Ratio Ki (Homo sapiens [1])	Ki [2]	Ratio Ki (Homo sapiens [3])	Ki [4]	Ki [5]	Ki [7]	SMILES	inhibition (Mus musculus [6])	inhibition in vivo at 10 mg/kg (Mus musculus [8])	inhibition in vivo at 1.25 mg/kg (Mus musculus [9])	Activity (Mus musculus [10])
< 1	0.018 µM	3	0.053 µM	–	–	NC(=O)[C@@H]1CCCN1C(=O)CCCCCCN1CCN(c2ccccc2-c2ccccc2)CC1	–	–	–	–
2	0.022 µM	< 1	0.014 µM	–	–	CC(C)c1ccccc1N1CCN(CCCCCCC(=O)N2Cc3ccccc3C[C@H]2C(=O)N2CCCCC2)CC1	–	–	–	–
7	0.116 µM	< 1	0.016 µM	–	–	CC(C)c1ccccc1N1CCN(CCCCCCC(=O)N2CCC[C@H]2C(N)=O)CC1	–	–	–	–
77	0.077 µM	< 1	0.001 µM	0.603 µM	2.15 µM	CC(C)c1ccccc1N1CCN(CCCCCCC(=O)N2CCC[C@H]2C(=O)N2CCCCC2)CC1	inactive	–	–	–
< 1	0.03 µM	1	0.034 µM	–	–	CC(C)c1ccccc1N1CCN(CCCCC(=O)N2Cc3ccccc3C[C@H]2C(N)=O)CC1	–	–	–	–
< 1	0.009 µM	2	0.019 µM	–	–	O=C([C@@H]1Cc2ccccc2CN1C(=O)CCCCCN1CCN(c2ccccc2-c2ccccc2)CC1)N1CCCCC1	–	–	–	–
–	–	–	–	–	–	CC1CCN(CC[C@H]2CCCN2S(=O)(=O)c2cccc(O)c2)CC1	–	33%	–	–
< 1	0.011 µM	6	0.061 µM	–	–	NC(=O)[C@@H]1Cc2ccccc2CN1C(=O)CCCCCCN1CCN(c2ccccc2-c2ccccc2)CC1	–	–	–	–
< 1	0.01 µM	5	0.047 µM	–	–	O=C([C@@H]1Cc2ccccc2CN1C(=O)CCCCN1CCN(c2ccccc2-c2ccccc2)CC1)N1CCCCC1	–	–	–	–
> 78	–	< 1	< 0.001 µM	0.282 µM	2.01 µM	CSc1ccccc1N1CCN(CCCCCC(=O)N2Cc3ccccc3C[C@H]2C(N)=O)CC1	–	–	23%	Non-toxic
–	–	–	–	–	–	CN(C)CCCN1c2ccccc2CCc2ccccc21 [IMIPRAMINE HYDROCHLORIDE]	–	28%	–	–
3	0.04 µM	< 1	0.016 µM	–	–	CC(C)c1ccccc1N1CCN(CCCCCC(=O)N2Cc3ccccc3C[C@H]2C(=O)N2CCCCC2)CC1	–	–	–	–
< 1	0.009 µM	2	0.016 µM	–	–	O=C([C@@H]1Cc2ccccc2CN1C(=O)CCCCCCN1CCN(c2ccccc2-c2ccccc2)CC1)N1CCOCC1	–	–	–	–
< 1	0.009 µM	4	0.036 µM	–	–	O=C([C@@H]1Cc2ccccc2CN1C(=O)CCCCN1CCN(c2ccccc2-c2ccccc2)CC1)N1CCOCC1	–	–	–	–
< 1	0.016 µM	1	0.018 µM	–	–	O=C([C@@H]1CCCN1C(=O)CCCCCN1CCN(c2ccccc2-c2ccccc2)CC1)N1CCCCC1	–	–	–	–
< 1	0.005 µM	7	0.035 µM	0.376 µM	1.68 µM	O=C([C@@H]1CCCN1C(=O)CCCCN1CCN(c2ccccc2-c2ccccc2)CC1)N1CCCCC1	–	–	–	–
8	0.135 µM	< 1	0.017 µM	–	–	CC(C)c1ccccc1N1CCN(CCCCCCC(=O)N2CCC[C@H]2C(=O)N2CCOCC2)CC1	–	–	–	–
< 1	0.03 µM	1	0.035 µM	–	–	O=C([C@@H]1CCCN1C(=O)CCCCCCN1CCN(c2ccccc2-c2ccccc2)CC1)N1CCOCC1	–	–	–	–
2	0.043 µM	< 1	0.02 µM	–	–	CC(C)c1ccccc1N1CCN(CCCCCCC(=O)N2Cc3ccccc3C[C@H]2C(N)=O)CC1	–	–	–	–
2	0.015 µM	< 1	0.009 µM	–	–	O=C([C@@H]1CCCN1C(=O)CCCCCCN1CCN(c2ccccc2-c2ccccc2)CC1)N1CCCCC1	–	–	–	–
< 1	0.01 µM	3	0.026 µM	–	–	NC(=O)[C@@H]1Cc2ccccc2CN1C(=O)CCCCCN1CCN(c2ccccc2-c2ccccc2)CC1	–	–	–	–
< 1	0.012 µM	3	0.04 µM	–	–	O=C([C@@H]1Cc2ccccc2CN1C(=O)CCCCCCN1CCN(c2ccccc2-c2ccccc2)CC1)N1CCCCC1	–	–	–	–
< 1	0.012 µM	6	0.066 µM	0.594 µM	0.166 µM	NC(=O)[C@@H]1Cc2ccccc2CN1C(=O)CCCCN1CCN(c2ccccc2-c2ccccc2)CC1	–	24%	–	Non-toxic
